Test results published in ChEMBL document CHEMBL1127433, “N6-substituted adenosine receptor agonists. Synthesis and pharmacological activity as potent antinociceptive agents” (J Med Chem, 1994).
Active and inactive are the calls of the source. No cut-off for these calls is given here.

Assays:
[1] = biological target: T1, Adenosine A2 receptor (Rattus norvegicus) (UniProt P29276+P30543); test: Percent displacement from adenosine A2 receptor at 10e-7 M in rat striatal membrane in vitro.; type: cell membranes; settings: Striatum
[2] = system: Mus musculus; test: Effective dose for phenylbenzoquinone-induced writhing in mice after peroral administration expressed as analgesic activity.; type: functional
In short: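 Mice dosed orally (0.5 mL/20 g); 1 h later given 0.02% phenylbenzoquinone in hydroalcoholic solution ip (0.20-0.24 mL). Writhings and stretches counted from minute 5 to minute 10. Six animals per group. Inhibition taken against the control mean; ED50 (50% decrease) by linear regression.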

[3] = biological target: T1, Adenosine A2 receptor (Rattus norvegicus); test: Percent displacement from adenosine A2 receptor at 10e-5 M in rat striatal membrane in vitro.; type: cell membranes
[4] = biological target: T2, Adenosine receptor A1 (Rattus norvegicus) (UniProt P25099); test: Percent displacement from adenosine A1 receptor at 10e-5 M in rat brain membrane in vitro.; type: cell membranes
T2 sequence (whole entry): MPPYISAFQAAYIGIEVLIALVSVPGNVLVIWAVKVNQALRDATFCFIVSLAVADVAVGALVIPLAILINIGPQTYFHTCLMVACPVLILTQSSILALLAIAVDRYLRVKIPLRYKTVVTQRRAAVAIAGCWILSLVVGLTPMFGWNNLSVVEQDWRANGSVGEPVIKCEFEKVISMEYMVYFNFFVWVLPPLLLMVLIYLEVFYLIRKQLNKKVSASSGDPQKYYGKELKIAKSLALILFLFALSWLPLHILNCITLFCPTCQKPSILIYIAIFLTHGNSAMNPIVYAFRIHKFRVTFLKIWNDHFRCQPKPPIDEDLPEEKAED

[5] = biological target: T2, Adenosine receptor A1 (Rattus norvegicus); test: Percent displacement from adenosine A1 receptor at 10e-7 M in rat brain membrane in vitro.; type: cell membranes
[6] = biological target: Adenosine A2 receptor (Rattus norvegicus, UniProt P29276+P30543); test: Binding affinity for adenosine A2 receptor in vitro using rat striatal membrane.; type: cell membranes
In short: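 Rat striatal membranes in 50 mM Tris-HCl, 10 mM MgCl2, pH 7.7, adenosine deaminase treated (1 U/mL, 30 min). Incubated with [3H]NECA (4 nM, 50 μL) plus 0.11 μM cyclopentyladenosine and competitor for 60 min at 25 °C. Nonspecific binding defined with 5 μM NECA. GF/B filtration, scintillation counting, triplicate. IC50 from log-logit regression, Ki via Cheng-Prusoff, one experiment.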

[7] = biological target: T3, Adenosine receptor A1 (Rattus norvegicus, UniProt P25099); test: Binding affinity for adenosine A1 receptor in vitro using rat brain membranes.; type: cell membranes
T3 sequence (P25099 whole entry): T2 sequence (whole entry)
In short: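 Whole rat brain membranes, homogenized in 50 mM Tris-HCl pH 7.4 and spun at 1090g then 48000g, pretreated with adenosine deaminase 1 U/mL for 30 min. Nonspecific binding defined with 10 μM PIA. Separated by GF/B filtration and scintillation counted, in triplicate. IC50 from log-logit regression, Ki via Cheng-Prusoff, one experiment.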

OC[C@H]1OC(n2cnc3c(NCCc4cn(Cc5c(Cl)cccc5Cl)c5ccccc45)ncnc32)[C@H](O)[C@@H]1O (some centres not stated)
Displacement [1]: 35%
ED50 [2]: inactive
Displacement [3]: 91%
Displacement [4]: 92%
Displacement [5]: 15%

COc1ccccc1Cn1cc(CCNc2ncnc3c2ncn3C2O[C@H](C(=O)NC3CC3)[C@@H](O)[C@H]2O)c2ccccc21 (some centres not stated)
Displacement [1]: 23%
ED50 ([2]; po): 2.3 mg/kg
Displacement [3]: 89%
Ki [6]: 810 nM
Ki [7]: 170 nM
Displacement [4]: 100%
Displacement [5]: 42%

Cc1ccc(C)c(Cn2cc(CCNc3ncnc4c3ncn4C3O[C@H](C(=O)NC4CC4)[C@@H](O)[C@H]3O)c3ccccc32)c1 (some centres not stated)
Displacement [1]: 9%
ED50 ([2]; po): 2.4 mg/kg
Displacement [3]: 85%
Ki [6]: 670 nM
Ki [7]: 140 nM
Displacement [4]: 93%
Displacement [5]: 26%

CN(C)c1ccccc1Cn1cc(CCNc2ncnc3c2ncn3C2O[C@H](C(=O)NC3CC3)[C@@H](O)[C@H]2O)c2ccccc21 (some centres not stated)
Displacement [1]: 5%
ED50 ([2]; po): 1.9 mg/kg
Displacement [3]: 92%
Ki [6]: 760 nM
Ki [7]: 170 nM
Displacement [4]: 99%
Displacement [5]: 33%

C=CCn1cc(CCNc2ncnc3c2ncn3C2O[C@H](C(=O)NC3CC3)[C@@H](O)[C@H]2O)c2ccccc21 (some centres not stated)
Displacement [1]: 17%
ED50 ([2]; po): 5.3 mg/kg
Displacement [3]: 80%
Ki [6]: 280 nM
Ki [7]: 39 nM
Displacement [4]: 100%
Displacement [5]: 56%

O=C(NC1CC1)[C@H]1OC(n2cnc3c(NCCc4cn(Cc5ccc(Cl)s5)c5ccccc45)ncnc32)[C@H](O)[C@@H]1O (some centres not stated)
Displacement [1]: 6%
ED50 ([2]; po): 26.2 mg/kg
Displacement [3]: 82%
Displacement [4]: 100%
Displacement [5]: 47%

CNC(=O)[C@H]1O[C@@H](n2cnc3c(NCCc4cn(Cc5cc(C)ccc5C)c5ccccc45)ncnc32)[C@H](O)[C@@H]1O
Displacement [1]: 0%
ED50 ([2]; po): 10.2 mg/kg
Displacement [3]: 68%
Ki [6]: 3000 nM
Ki [7]: 1400 nM
Displacement [4]: 80%
Displacement [5]: 12%

Cc1ccc(C)c(Cn2cc(CC(C)Nc3ncnc4c3ncn4C3O[C@H](C(=O)NC4CC4)[C@@H](O)[C@H]3O)c3ccccc32)c1 (some centres not stated)
Displacement [1]: 9%
ED50 ([2]; po): 3.6 mg/kg
Displacement [3]: 84%
Ki [6]: 2200 nM
Ki [7]: 180 nM
Displacement [4]: 96%
Displacement [5]: 21%

OC[C@H]1O[C@@H](n2cnc3c(NCCc4cn(Cc5ccc(Cl)cc5)c5ccccc45)ncnc32)[C@H](O)[C@@H]1O
Displacement [1]: 59%
ED50 ([2]; po): 40.8 mg/kg
Displacement [3]: 97%
Ki [6]: 140 nM
Ki [7]: 11 nM
Displacement [4]: 100%
Displacement [5]: 71%

COc1ccc2c(c1)c(CCNc1ncnc3c1ncn3C1O[C@H](C(=O)NC3CC3)[C@@H](O)[C@H]1O)cn2Cc1cc(C)ccc1C (some centres not stated)
Displacement [1]: 17%
ED50 ([2]; po): 46.3 mg/kg
Displacement [3]: 91%
Displacement [4]: 100%
Displacement [5]: 16%

CC(Cc1cn(C2CCCC2)c2ccccc12)Nc1ncnc2c1ncn2C1O[C@H](C(=O)NC2CC2)[C@@H](O)[C@H]1O (some centres not stated)
Displacement [1]: 21%
ED50 ([2]; po): 2.2 mg/kg
Displacement [3]: 85%
Displacement [4]: 96%
Displacement [5]: 45%

CC(C)n1cc(CCNc2ncnc3c2ncn3[C@@H]2O[C@H](C(=O)NC3CC3)[C@@H](O)[C@H]2O)c2ccccc21
Displacement [1]: 14%
ED50 ([2]; po): 1.6 mg/kg
Displacement [3]: 91%
Ki [6]: 390 nM
Ki [7]: 120 nM
Displacement [4]: 87%
Displacement [5]: 4%

Cc1c(CCNc2ncnc3c2ncn3[C@@H]2O[C@H](C(=O)NC3CC3)[C@@H](O)[C@H]2O)c2ccccc2n1C1CCCC1
Displacement [1]: 6%
ED50 ([2]; po): 0.5 mg/kg
Displacement [3]: 92%
Ki [6]: 2180 nM
Ki [7]: 895 nM
Displacement [4]: 77%
Displacement [5]: 15%

Cc1ccc(C)c(Cn2cc(CCNc3ncnc4c3ncn4[C@@H]3O[C@H](C(=O)NC4CC4)[C@@H](O)[C@H]3O)c3cc(C)ccc32)c1
Displacement [1]: 3%
ED50 ([2]; po): 0.9 mg/kg
Displacement [3]: 70%
Ki [6]: 890 nM
Ki [7]: 62 nM
Displacement [4]: 100%
Displacement [5]: 50%

O=C(NC1CC1)[C@H]1O[C@@H](n2cnc3c(NCCc4cn(CCN5CCCC5)c5ccccc45)ncnc32)[C@H](O)[C@@H]1O
Displacement [1]: 53%
ED50 ([2]; po): 44.2 mg/kg
Displacement [3]: 95%
Ki [6]: 58 nM
Ki [7]: 7.5 nM
Displacement [4]: 100%
Displacement [5]: 96%

O=C(NC1CC1)[C@H]1OC(n2cnc3c(NCCc4c(-c5ccccc5)[nH]c5ccccc45)ncnc32)[C@H](O)[C@@H]1O (some centres not stated)
Displacement [1]: 10%
ED50 ([2]; po): 27.1 mg/kg
Displacement [3]: 71%
Displacement [4]: 84%
Displacement [5]: 20%

O=C(NC1CC1)[C@H]1OC(n2cnc3c(NCCc4cn(CCN5CCOCC5)c5ccccc45)ncnc32)[C@H](O)[C@@H]1O (some centres not stated)
Displacement [1]: 20%
ED50 ([2]; po): > 30 mg/kg
Displacement [3]: 88%
Displacement [4]: 100%
Displacement [5]: 52%

O=C(NC1CC1)[C@H]1OC(n2cnc3c(NCCc4cn(Cc5ccccn5)c5ccccc45)ncnc32)[C@H](O)[C@@H]1O (some centres not stated)
Ki [6]: 390 nM
Ki [7]: 39 nM

O=C(NC1CC1)[C@H]1O[C@@H](n2cnc3c(NCCc4cn(C5CCCC5)c5ccccc45)ncnc32)[C@H](O)[C@@H]1O
Displacement [1]: 28%
ED50 ([2]; po): 1.5 mg/kg
Displacement [3]: 90%
Ki [6]: 350 nM
Ki [7]: 110 nM
Displacement [4]: 96%
Displacement [5]: 21%

Cn1cc(CCNc2ncnc3c2ncn3C2O[C@H](C(=O)NC3CC3)[C@@H](O)[C@H]2O)c2ccccc21 (some centres not stated)
Displacement [1]: 29%
ED50 ([2]; po): 3 mg/kg
Displacement [3]: 91%
Ki [6]: 270 nM
Displacement [4]: 99%
Displacement [5]: 76%

O=C(NC1CC1)[C@H]1OC(n2cnc3c(NCCc4cn(Cc5ccc(Cl)cc5)c5ccccc45)ncnc32)[C@H](O)[C@@H]1O (some centres not stated)
Displacement [1]: 30%
ED50 ([2]; po): 0.9 mg/kg
Displacement [3]: 91%
Ki [6]: 320 nM
Ki [7]: 50 nM
Displacement [4]: 98%
Displacement [5]: 46%

Cc1ccccc1Cn1cc(CCNc2ncnc3c2ncn3C2O[C@H](C(=O)NC3CC3)[C@@H](O)[C@H]2O)c2ccccc21 (some centres not stated)
Displacement [1]: 27%
ED50 ([2]; po): < 3 mg/kg
Displacement [3]: 93%
Displacement [4]: 98%
Displacement [5]: 40%

Cc1ccc(C)c(Cn2cc(CCNc3ncnc4c3ncn4C3O[C@H](C(=O)NCCN4CCOCC4)[C@@H](O)[C@H]3O)c3ccccc32)c1 (some centres not stated)
Displacement [1]: 0%
ED50 ([2]; po): > 60 mg/kg
Displacement [3]: 19%
Displacement [4]: 5%
Displacement [5]: 5%

Cc1ccc(C)c(Cn2cc(CCNc3ncnc4c3ncn4[C@@H]3O[C@H](C(N)=O)[C@@H](O)[C@H]3O)c3ccccc32)c1
Displacement [1]: 0%
ED50 ([2]; po): > 30 mg/kg
Displacement [3]: 61%
Ki [6]: 2600 nM
Ki [7]: 510 nM
Displacement [4]: 87%
Displacement [5]: 17%

O=C(NC1CC1)[C@H]1OC(n2cnc3c(NCCc4cn(Cc5ccccc5)c5ccccc45)ncnc32)[C@H](O)[C@@H]1O (some centres not stated)
Displacement [1]: 41%
ED50 ([2]; po): 18.1 mg/kg
Displacement [3]: 94%
Ki [6]: 270 nM
Ki [7]: 40 nM
Displacement [4]: 99%
Displacement [5]: 35%

COc1ccc(Cn2cc(CCNc3ncnc4c3ncn4C3O[C@H](C(=O)NC4CC4)[C@@H](O)[C@H]3O)c3ccccc32)cc1 (some centres not stated)
Displacement [1]: 59%
ED50 ([2]; po): 71.6 mg/kg
Displacement [3]: 100%
Displacement [4]: 98%
Displacement [5]: 42%

COCCn1cc(CCNc2ncnc3c2ncn3[C@@H]2O[C@H](C(=O)NC3CC3)[C@@H](O)[C@H]2O)c2ccccc21
Displacement [1]: 19%
ED50 ([2]; po): 1.2 mg/kg
Displacement [3]: 90%
Ki [6]: 370 nM
Ki [7]: 23 nM
Displacement [4]: 98%
Displacement [5]: 61%

Cc1ccc(C)c(Cn2c(C)c(CCNc3ncnc4c3ncn4C3O[C@H](C(=O)NC4CC4)[C@@H](O)[C@H]3O)c3ccccc32)c1 (some centres not stated)
Displacement [1]: 7%
ED50 ([2]; po): 1.2 mg/kg
Displacement [3]: 60%
Displacement [4]: 56%
Displacement [5]: 5%

Cc1ccc(C)c(Cn2cc(CCNc3ncnc4c3ncn4[C@@H]3O[C@H](C(=O)NC4CC4)[C@@H](O)[C@H]3O)c3cc(Cl)ccc32)c1
Displacement [1]: 10%
ED50 ([2]; po): 6.3 mg/kg
Displacement [3]: 77%
Ki [6]: 660 nM
Ki [7]: 150 nM
Displacement [4]: 99%
Displacement [5]: 47%
